# The full list was thinned out, with hits kept by preference.
# CHOP inh – CHOP inhibition in unfolded protein response; CHO-K1 CHOP-promoter luciferase, tunicamycin-induced, 15-18 h; AID 2732; 220,000 compounds, 3.8% hits; inhibition, % at 10 µM;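 active means compounds that reduced the stress-induced luciferase reporter signal by more than about 70% of percent inhibition, limit read from the data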
# A1 inh – inhibitors of the anti-apoptotic protein A1, read as caspase activation | caspase activation, % (test concentration not listed) | MEF A1-2A-BIM cells, Caspase-Glo 3/7 luminescence, 3 h; percent of clofoctol response, vehicle zero | 330,000 compounds, 0.066% hits;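 active means over half of replicate activation scores above 10%, or exactly half above 10 with the replicate mean above 10; inconclusive means replicate mean below 10 yet half the replicates above 10; inactive means over half of replicates below 10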
# XBP1 UPR activ – adaptive UPR (XBP1) activation. CHO-XBP1 luciferase reporter, IRE1-XBP1 UPR activation, luminescence; percent of tunicamycin response, DMSO as zero. activation, % at 20 µM. 330,000 compounds, 0.33% hits;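 active means versus positive control, 20 µM dose yields 30% or more activation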
#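 Assay system: CHO-XBP1 luciferase reporter cells; Schedule: 6 h treatment, 37 °C; Detection: glow luminescence from Steady-Glo reagent; Benchmarks: high control tunicamycin 10 µg/mL final, low control DMSO vehicle only.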
# UPR CHOP act – activators of apoptotic arm of unfolded protein response (CHOP). CHO-CHOP luciferase reporter, UPR activation, luminescence; percent of tunicamycin response over DMSO baseline. activation, % at 10 µM. 330,000 compounds, 0.34% hits. AID 449763;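 active means at 10 µM dose, activation of 40% or more, normalized to positive control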
#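 Assay system: CHO cells with stable CHOP pathway luciferase reporter; Buffer or medium: F12 plus 10% serum; Times: 16-18 h cell attachment, then 6 h compound exposure, 37 °C; Signal: luciferase luminescence; Read-out basis: percent activation relative to tunicamycin control; Control set: tunicamycin high control, DMSO low control.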
# A number is an active result; 0 = inactive; ? = inconclusive; - = no result shown.
SMILES,CHOP inh,A1 inh,XBP1 UPR activ,UPR CHOP act
O=C(NCc1cccnc1)/C(=C\c1ccc(-c2ccc(Cl)c(Cl)c2)o1)S(=O)(=O)c1ccccc1,110,0,-,-
CCOC(=O)c1[nH]c(Cc2[nH]c(C(=O)OCC)c(C)c2CCC(=O)OC)c(CCC(=O)OC)c1C,85,0,0,0
CC(=O)c1ccc(NC(=O)CCC(=O)OCC(=O)c2cccc([N+](=O)[O-])c2)cc1,-,0,0,0
Nc1nc(SCc2nc3scc(-c4cccs4)c3c(=O)[nH]2)n[nH]1,78,0,0,0
COC(=O)c1ccc(CNC(=O)COC(=O)/C=C/c2cc(OC)c(OC)c(OC)c2)cc1,-,0,0,0
c1ccc(CC2CCN(Cc3nc(-c4ccccc4)no3)CC2)cc1,91.9,0,0,0
Cc1nc2c3cc(F)ccc3n(Cc3ccccc3)c2s1,74,0,0,0
O=C(c1ccccc1)c1ccc(OCCn2cnc3ccccc3c2=O)cc1,0,0,0,0
Cc1ccc2c(c1)C(c1ccccc1)N(C(=O)C(C)C)CC(=O)N2 (stereo not drawn),0,-,0,0
COc1cc(/C=C2/C(=N)N3C=CSC3=NC2=O)ccc1OCCOc1ccc(NC(C)=O)cc1,0,0,0,0
C(=C\c1ccco1)/C1=NN(c2ccccc2)C(c2ccco2)C1 (stereo not drawn),74,0,0,0
c1ccc(-c2nc(CSc3nnc(-c4cccs4)o3)cs2)cc1,0,0,0,0
CC(C)(C)c1ccc(C(=O)Nc2ccc(Cl)cc2)cc1,0,0,0,0
CC(C)N1CC2=C(C1=O)C(c1ccc(O)cc1)NC(=O)N2C (stereo not drawn),0,0,0,0
N#Cc1ccc(/C=C\c2nccc3c2[nH]c2ccccc23)cc1,78,0,0,0
COC(=O)c1ccc(C(=O)OC)c(NC(=S)N2CCN(C(=O)C3CCCO3)CC2)c1 (stereo not drawn),0,0,0,0
COCCn1c(C2CCCCC2)nc2sc3ccccc3c(=O)c2c1=O,91.8,0,0,0
COc1ccc(N(C)S(=O)(=O)c2cccc(C(=O)NCC3CCCCC3)c2)cc1,0,-,-,-
O=C(NC1CCCc2ccccc21)C1CCN(c2c3c(nc4ncnn24)CCC3)CC1 (stereo not drawn),0,0,0,0
COc1ccc(N=C/C=C2/C=C(c3ccccc3)OC(C)(C)O2)cc1,94.1,0,0,0
CCC(=C(c1ccc(OC)cc1)c1ccc(OC)cc1)c1cn(CC(O)CN(CCO)CCO)c2ccccc12 (stereo not drawn),76,?,0,0
O=C(COc1ccc(Cl)cc1)NCCSCc1ccccc1Cl,0,0,0,0
COc1ccc(CC(=O)Nc2cccc(-c3nnc(-c4ccc(C)cc4)o3)c2)cc1OC,76,0,0,0
COc1ccc(N(C)S(=O)(=O)c2cccc(C(=O)NC3CCCCC3C)c2)cc1 (stereo not drawn),0,0,0,0
Cc1cc(C)c(C)c(OCC(=O)NCc2nc(-c3ccccc3)no2)c1,86,0,0,0
SMILES,CHOP inh,A1 inh,XBP1 UPR activ,UPR CHOP act
CC1CCN(C(=O)c2ccc(N(C)S(C)(=O)=O)cc2)CC1,0,0,0,0
C=CCc1ccccc1OCC(O)CN1CCN(CCN2C(=O)c3cccc4cccc(c34)C2=O)CC1 (stereo not drawn),86.0,0,0,0
CCOc1ccc(-n2c(N)c(-c3nc4ccccc4n3C)c3nc4ccccc4nc32)cc1,93,0,0,0
COC(=O)c1cc(Nc2cc(C)c3ccc(O)cc3n2)cc(C(=O)OC)c1,71,0,0,0
O=C(CSc1cccc[n+]1[O-])Nc1ccccc1Oc1ccccc1,0,0,0,108
CCOC(=O)C1(CCOc2ccccc2)CCN(C(=O)c2ccc(-n3cccn3)cc2)CC1,0,0,0,0
O=C(CN(c1ccc(Cl)c(C(F)(F)F)c1)S(=O)(=O)c1ccccc1)N/N=C/c1cccc2c1OCCO2,73,0,0,0
CC1CCCCC1NC(=O)c1c(O)nc2ccccn2c1=O (stereo not drawn),-,0,0,0
CC(=O)c1ccc(NC(=O)CN2C(=O)/C(=C/C=C/c3ccccc3)SC2=S)cc1,74,0,0,0
O=C(CCC(=O)Nc1ccccc1)N/N=C/C=C/c1ccccc1,0,0,0,0
Cc1ccccc1NS(=O)(=O)c1ccc(NC(=O)CSCc2ccc(Br)cc2)cc1,80,0,0,0
CCOC(=O)c1ccc(NC(=O)CCc2nc(-c3ccccc3)no2)cc1,79,0,0,0
